# Reference: ChEMBL document CHEMBL1141162, “Inhibition of carboxylesterases by benzil (diphenylethane-1,2-dione) and heterocyclic analogues is dependent upon the aromaticity of the ring and the flexibility of the dione moiety” (J Med Chem, 2005)
# Several values for one entry are separate records, joined by “and”; a condition that tells them apart may be missing. Identical values can stand only once.
# Key:
# Liver carboxylesterase 1 = molecular target: T1, Liver carboxylesterase 1 (Homo sapiens, UniProt P23141); assay: Inhibition constant against human liver carboxylesterase (hCE1) expressed in Sf21 cells using 3 mM o-NPA; assay type: cell-based, Oryctolagus cuniculus
# T1 sequence (P23141 whole entry): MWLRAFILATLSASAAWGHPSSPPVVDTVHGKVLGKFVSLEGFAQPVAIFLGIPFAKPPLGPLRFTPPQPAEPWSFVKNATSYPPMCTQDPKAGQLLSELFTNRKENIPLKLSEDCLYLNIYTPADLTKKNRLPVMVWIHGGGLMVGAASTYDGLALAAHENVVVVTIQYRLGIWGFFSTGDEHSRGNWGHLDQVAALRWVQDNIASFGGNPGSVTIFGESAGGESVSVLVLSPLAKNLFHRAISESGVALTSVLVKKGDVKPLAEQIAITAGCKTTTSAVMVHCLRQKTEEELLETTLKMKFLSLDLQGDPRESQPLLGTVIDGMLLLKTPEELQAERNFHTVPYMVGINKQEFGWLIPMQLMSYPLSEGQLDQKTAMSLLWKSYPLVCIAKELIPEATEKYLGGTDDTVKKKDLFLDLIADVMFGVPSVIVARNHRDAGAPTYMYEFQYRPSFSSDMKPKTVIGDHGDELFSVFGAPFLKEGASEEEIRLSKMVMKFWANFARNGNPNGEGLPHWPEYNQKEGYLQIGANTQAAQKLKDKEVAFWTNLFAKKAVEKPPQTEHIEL
# Acetylcholinesterase = Acetylcholinesterase (Homo sapiens, UniProt P22303); assay: Inhibition of 1 mM acetylthiocholine (AcTCh) binding to human Acetylcholinesterase
# Sequence of Acetylcholinesterase (P22303 whole entry): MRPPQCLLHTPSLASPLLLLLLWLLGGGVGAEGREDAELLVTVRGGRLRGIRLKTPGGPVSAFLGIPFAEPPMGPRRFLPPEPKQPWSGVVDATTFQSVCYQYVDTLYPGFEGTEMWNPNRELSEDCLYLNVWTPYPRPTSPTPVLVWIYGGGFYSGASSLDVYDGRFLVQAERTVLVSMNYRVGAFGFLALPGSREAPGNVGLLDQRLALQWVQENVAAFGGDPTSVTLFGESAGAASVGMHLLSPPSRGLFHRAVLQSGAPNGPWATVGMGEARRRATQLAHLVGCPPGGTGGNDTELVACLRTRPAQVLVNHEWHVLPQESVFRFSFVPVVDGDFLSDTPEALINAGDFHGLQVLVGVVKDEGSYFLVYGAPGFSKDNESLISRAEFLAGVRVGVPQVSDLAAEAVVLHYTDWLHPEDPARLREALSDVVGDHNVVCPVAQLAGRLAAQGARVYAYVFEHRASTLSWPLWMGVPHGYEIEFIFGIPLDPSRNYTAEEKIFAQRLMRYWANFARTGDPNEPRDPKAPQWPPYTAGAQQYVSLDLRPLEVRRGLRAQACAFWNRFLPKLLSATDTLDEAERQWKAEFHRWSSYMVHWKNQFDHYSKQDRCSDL
# Method in brief: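 Human acetylcholinesterase from a commercial supplier, assayed with 1 mM acetylthiocholine as substrate.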
# Cocaine esterase = molecular target: T2, Cocaine esterase (Homo sapiens, UniProt O00748); assay: Inhibition constant against human intestinal carboxylesterase (hiCE) expressed in Sf21 cells using 3 mM o-NPA
# T2 sequence (O00748 whole entry): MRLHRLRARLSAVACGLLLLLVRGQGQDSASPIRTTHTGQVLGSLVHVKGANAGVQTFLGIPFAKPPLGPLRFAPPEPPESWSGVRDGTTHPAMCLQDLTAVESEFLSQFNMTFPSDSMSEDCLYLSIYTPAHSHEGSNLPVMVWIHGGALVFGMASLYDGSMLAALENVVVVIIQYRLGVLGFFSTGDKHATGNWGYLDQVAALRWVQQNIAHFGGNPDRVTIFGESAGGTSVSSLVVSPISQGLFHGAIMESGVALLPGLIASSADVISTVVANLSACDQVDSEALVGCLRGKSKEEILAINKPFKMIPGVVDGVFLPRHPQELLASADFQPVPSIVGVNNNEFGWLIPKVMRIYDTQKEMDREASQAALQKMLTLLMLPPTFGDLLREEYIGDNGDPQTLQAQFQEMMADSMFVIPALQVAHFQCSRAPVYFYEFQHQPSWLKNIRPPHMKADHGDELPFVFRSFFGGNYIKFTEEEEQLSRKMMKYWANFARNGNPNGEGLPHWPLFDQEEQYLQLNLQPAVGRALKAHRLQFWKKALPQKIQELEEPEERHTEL
# [1] = Inhibition constant against rabbit liver carboxylesterase (rCE) expressed in Sf21 cells using 3 mM o-NPA; parameters: species or system Oryctolagus cuniculus
smiles,measurement,setting,value
O=C(C(=O)c1ccccn1)c1ccccn1,Ki,Liver carboxylesterase 1,0.126 µM and 0.484 µM
same,Ki,Acetylcholinesterase,> 100 µM
O=C(c1ccco1)C(O)c1ccco1 (stereo not drawn),Ki,Cocaine esterase,> 100 µM
same,Ki,Liver carboxylesterase 1,> 100 µM
same,Ki,Liver carboxylesterase 1; sf21,> 100 µM
same,Ki,Acetylcholinesterase,> 100 µM
O=C(C(=O)c1cccs1)c1cccs1,Ki,Cocaine esterase,1.04 µM
same,Ki,Liver carboxylesterase 1,0.212 µM and 0.874 µM
same,Ki,Acetylcholinesterase,> 100 µM
O=C(C(=O)c1ccco1)c1ccco1,Ki,Cocaine esterase,8 µM
same,Ki,Liver carboxylesterase 1,1.17 µM and 8.48 µM
same,Ki,Acetylcholinesterase,> 100 µM
O=C(c1cccs1)C(O)c1cccs1 (stereo not drawn),Ki,Cocaine esterase,5.61 µM
same,Ki,Liver carboxylesterase 1,1.66 µM and 4.54 µM
same,Ki,Acetylcholinesterase,> 100 µM
O=C(C(=O)c1ccc(Br)s1)c1ccc(Br)s1,Ki,Acetylcholinesterase,> 100 µM
O=C(C(=O)c1ccsc1)c1ccsc1,Ki,Cocaine esterase,6.54 µM
same,Ki,Liver carboxylesterase 1,0.365 µM and 2.41 µM
same,Ki,Acetylcholinesterase,> 100 µM
O=C(C(=O)c1cc(Br)cs1)c1cc(Br)cs1,Ki,Cocaine esterase,0.0573 µM
same,Ki,Acetylcholinesterase,> 100 µM
O=C(C(=O)c1ccc2ccccc2c1)c1ccc2ccccc2c1,Ki,Liver carboxylesterase 1,0.255 µM
same,Ki,[1],0.00104 µM
